Measurements published in ChEMBL document CHEMBL1135766, “Synthesis of conformationally constrained analogues of linezolid: structure-activity relationship (SAR) studies on selected novel tricyclic oxazolidinones” (2002).
Values after ≈ are worked out from the molar mass of the structure shown.

Experiments:
Mus musculus = assay: In vivo antibacterial activity in a murine systemic infection model; format: functional
How it was run: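 Female Swiss Albino mice (22–25 g, n = 6) were infected intraperitoneally with 0.5 mL S. aureus ATCC 29213. The inoculum was grown 2–3 h at 35 °C in BHI broth and adjusted to 100 × LD50 in 5% hog gastric mucin. Compound was suspended in 0.25% carboxymethyl cellulose and given orally 1 and 6 h post-infection; controls received saline. Cumulative mortality was scored over 48 h, and ED50 was derived by linear regression.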

Staphylococcus aureus [1] = assay: In vitro antibacterial activity against methicillin resistant Staphylococcus aureus ATCC 33591 (S. a. 019); format: functional
How it was run: (§1)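 Broth microdilution MIC per NCCLS guidelines in Mueller Hinton medium. Doubling dilutions from 256 to 1 μg/mL, inoculum (1–5) × 10⁵ CFU/mL, incubated overnight in ambient air at 35 °C. MIC is the lowest concentration giving complete growth inhibition. Linezolid and vancomycin served as controls.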

Enterococcus faecalis [2] = assay: In vitro antibacterial activity against Enterococcus faecalis ATCC 29212 (E. f. 034) vancomycin sensitive; format: functional; how it was run: as §1
Staphylococcus aureus [3] = assay: In vitro antibacterial activity against Staphylococcus aureus ATCC 49951 (S. a. 213); format: functional; how it was run: as §1
Staphylococcus aureus [4] = assay: In vitro antibacterial activity against Staphylococcus aureus ATCC 29213 (S. a. 035); format: functional
How it was run: (§2)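 Broth microdilution per NCCLS guidelines in Mueller Hinton medium. Doubling dilutions 256–1 μg/mL; inoculum (1–5) × 10⁵ CFU/mL; plates incubated overnight at 35 °C in ambient air. MIC read as the lowest concentration giving complete growth inhibition. Linezolid and vancomycin served as controls.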

Enterococcus faecium = assay: In vitro antibacterial activity against Enterococcus faecium ATCC 12202 (E.fm 154) vancomycin resistant; format: functional, enterococcus fecium; how it was run: as §1
Enterococcus faecalis [5] = assay: In vitro antibacterial activity against Enterococcus faecalis NCTC 12201 (E. f. 153) vancomycin resistant; format: functional; how it was run: as §1
Enterococcus faecalis [6] = assay: In vitro antibacterial activity against Enterococcus faecalis ATCC 29212 (E. f. 153) vancomycin sensitive; format: functional; how it was run: as §2

SMILES | ED50 (Mus musculus) [mg/kg] | MIC (Staphylococcus aureus [1]) [µg/mL] | MIC (Enterococcus faecalis [2]) [µg/mL] | MIC (Staphylococcus aureus [3]) [µg/mL] | MIC (Staphylococcus aureus [4]) [µg/mL] | MIC (Enterococcus faecium) [µg/mL] | MIC (Enterococcus faecalis [5]) [µg/mL] | MIC (Enterococcus faecalis [6]) [µg/mL]
COC(=O)NC[C@H]1CN(c2cc(F)c3c(c2)OC[C@@H]2CCCN32)C(=O)O1 | 3.3 | 2 (≈ 5.47 µM) | 2 (≈ 5.47 µM) | 2 (≈ 5.47 µM) | 2 (≈ 5.47 µM) | 2 (≈ 5.47 µM) | 2 (≈ 5.47 µM) | –
C/C(S)=N\C[C@H]1CN(c2cc(F)c3c(c2)OC[C@@H]2CCCN32)C(=O)O1 | 30 | 0.5 (≈ 1.37 µM) | 1 (≈ 2.74 µM) | 0.5 (≈ 1.37 µM) | 0.5 (≈ 1.37 µM) | 1 (≈ 2.74 µM) | 1 (≈ 2.74 µM) | –
CCCC(=O)NC[C@H]1CN(c2cc(F)c3c(c2)OC[C@@H]2CCCN32)C(=O)O1 | – | 4 (≈ 10.6 µM) | 4 (≈ 10.6 µM) | 4 (≈ 10.6 µM) | 4 (≈ 10.6 µM) | 4 (≈ 10.6 µM) | 4 (≈ 10.6 µM) | –
CC(C)O/C(S)=N\C[C@H]1CN(c2cc(F)c3c(c2)OC[C@@H]2CCCN32)C(=O)O1 | – | 8 (≈ 19.5 µM) | 8 (≈ 19.5 µM) | 8 (≈ 19.5 µM) | 8 (≈ 19.5 µM) | 8 (≈ 19.5 µM) | – | 8 (≈ 19.5 µM)
C/N=C(\S)NC[C@H]1CN(c2cc(F)c3c(c2)OC[C@@H]2CCCN32)C(=O)O1 | – | 2 (≈ 5.26 µM) | 2 (≈ 5.26 µM) | 4 (≈ 10.5 µM) | 4 (≈ 10.5 µM) | 4 (≈ 10.5 µM) | 4 (≈ 10.5 µM) | –
CCCCCC(=O)NC[C@H]1CN(c2cc(F)c3c(c2)OC[C@@H]2CCCN32)C(=O)O1 | – | 16 (≈ 39.5 µM) | 32 (≈ 78.9 µM) | 32 (≈ 78.9 µM) | 32 (≈ 78.9 µM) | 32 (≈ 78.9 µM) | 32 (≈ 78.9 µM) | –
CCO/C(S)=N\C[C@H]1CN(c2cc(F)c3c(c2)OC[C@@H]2CCCN32)C(=O)O1 | – | 1 (≈ 2.53 µM) | 2 (≈ 5.06 µM) | 2 (≈ 5.06 µM) | 2 (≈ 5.06 µM) | 2 (≈ 5.06 µM) | – | 2 (≈ 5.06 µM)
CCC(=O)NC[C@H]1CN(c2cc(F)c3c(c2)OC[C@@H]2CCCN32)C(=O)O1 | 16 | 2 (≈ 5.5 µM) | 4 (≈ 11 µM) | 4 (≈ 11 µM) | 4 (≈ 11 µM) | 8 (≈ 22 µM) | 8 (≈ 22 µM) | –
CC(=O)NC[C@H]1CN(c2ccc(N3CCOCC3)c(F)c2)C(=O)O1 [LINEZOLID] | 3.91 | 1 (≈ 2.96 µM) | – | – | – | 2 (≈ 5.93 µM) | – | –
O=C1O[C@@H](C/N=C(/S)N2CCSCC2)CN1c1cc(F)c2c(c1)OC[C@@H]1CCCN21 | – | 16 (≈ 35.4 µM) | 16 (≈ 35.4 µM) | 16 (≈ 35.4 µM) | 16 (≈ 35.4 µM) | 16 (≈ 35.4 µM) | 16 (≈ 35.4 µM) | –
O=C(CCl)NC[C@H]1CN(c2ccc3c(c2)OC[C@@H]2CCCN32)C(=O)O1 | – | 2 (≈ 5.47 µM) | 4 (≈ 10.9 µM) | – | 4 (≈ 10.9 µM) | 8 (≈ 21.9 µM) | – | 4 (≈ 10.9 µM)
CC(=O)NC[C@H]1CN(c2ccc3c(c2)OC[C@@H]2CCCN32)C(=O)O1 | – | 4 (≈ 12.1 µM) | 16 (≈ 48.3 µM) | 4 (≈ 12.1 µM) | 8 (≈ 24.1 µM) | 16 (≈ 48.3 µM) | 16 (≈ 48.3 µM) | –
O=C(NC[C@H]1CN(c2ccc3c(c2)OC[C@@H]2CCCN32)C(=O)O1)C(Cl)Cl | – | 4 (≈ 9.99 µM) | 8 (≈ 20 µM) | – | 4 (≈ 9.99 µM) | 8 (≈ 20 µM) | – | 8 (≈ 20 µM)
CCCCO/C(S)=N\C[C@H]1CN(c2cc(F)c3c(c2)OC[C@@H]2CCCN32)C(=O)O1 | – | > 32 | > 32 | > 32 | > 32 | > 32 | – | > 32
O=C1O[C@@H](C/N=C(/S)N2CCCC2)CN1c1cc(F)c2c(c1)OC[C@@H]1CCCN21 | – | 32 (≈ 76.1 µM) | 32 (≈ 76.1 µM) | 32 (≈ 76.1 µM) | 32 (≈ 76.1 µM) | 32 (≈ 76.1 µM) | 32 (≈ 76.1 µM) | –
C=CC(=O)NC[C@H]1CN(c2cc(F)c3c(c2)OC[C@@H]2CCCN32)C(=O)O1 | 30 | 4 (≈ 11.1 µM) | 4 (≈ 11.1 µM) | 4 (≈ 11.1 µM) | 4 (≈ 11.1 µM) | 4 (≈ 11.1 µM) | 4 (≈ 11.1 µM) | –
O=CNC[C@H]1CN(c2ccc3c(c2)OC[C@@H]2CCCN32)C(=O)O1 | – | 4 (≈ 12.6 µM) | 16 (≈ 50.4 µM) | – | 8 (≈ 25.2 µM) | 16 (≈ 50.4 µM) | 16 (≈ 50.4 µM) | –
C=CC(=O)NC[C@H]1CN(c2ccc3c(c2)OC[C@@H]2CCCN32)C(=O)O1 | – | 4 (≈ 11.6 µM) | 8 (≈ 23.3 µM) | – | 8 (≈ 23.3 µM) | 8 (≈ 23.3 µM) | 8 (≈ 23.3 µM) | –
O=C(CC(F)(F)F)NC[C@H]1CN(c2cc(F)c3c(c2)OC[C@@H]2CCCN32)C(=O)O1 | – | 4 (≈ 9.58 µM) | 4 (≈ 9.58 µM) | 8 (≈ 19.2 µM) | 8 (≈ 19.2 µM) | 4 (≈ 9.58 µM) | 4 (≈ 9.58 µM) | –
CCCCCCC(=O)NC[C@H]1CN(c2cc(F)c3c(c2)OC[C@@H]2CCCN32)C(=O)O1 | – | 32 (≈ 76.3 µM) | 32 (≈ 76.3 µM) | 32 (≈ 76.3 µM) | 32 (≈ 76.3 µM) | 32 (≈ 76.3 µM) | 32 (≈ 76.3 µM) | –
CCCC/C(S)=N\C[C@H]1CN(c2cc(F)c3c(c2)OC[C@@H]2CCCN32)C(=O)O1 | – | 2 (≈ 4.91 µM) | 2 (≈ 4.91 µM) | 2 (≈ 4.91 µM) | 4 (≈ 9.82 µM) | 2 (≈ 4.91 µM) | 2 (≈ 4.91 µM) | –
O=C1O[C@@H](C/N=C(/S)N2CCOCC2)CN1c1cc(F)c2c(c1)OC[C@@H]1CCCN21 | – | 16 (≈ 36.7 µM) | 16 (≈ 36.7 µM) | 16 (≈ 36.7 µM) | 16 (≈ 36.7 µM) | 16 (≈ 36.7 µM) | 16 (≈ 36.7 µM) | –
N=C(S)NC[C@H]1CN(c2cc(F)c3c(c2)OC[C@@H]2CCCN32)C(=O)O1 | – | 0.5 (≈ 1.36 µM) | 1 (≈ 2.73 µM) | 0.5 (≈ 1.36 µM) | 0.5 (≈ 1.36 µM) | 1 (≈ 2.73 µM) | 1 (≈ 2.73 µM) | –
O=C(NC[C@H]1CN(c2ccc3c(c2)OC[C@@H]2CCCN32)C(=O)O1)C(F)F | – | 2 (≈ 5.44 µM) | 4 (≈ 10.9 µM) | – | 4 (≈ 10.9 µM) | 4 (≈ 10.9 µM) | – | 4 (≈ 10.9 µM)
CC(C)C(=O)NC[C@H]1CN(c2cc(F)c3c(c2)OC[C@@H]2CCCN32)C(=O)O1 | – | 8 (≈ 21.2 µM) | 16 (≈ 42.4 µM) | 8 (≈ 21.2 µM) | 8 (≈ 21.2 µM) | 16 (≈ 42.4 µM) | 16 (≈ 42.4 µM) | –
CCCCC(=O)NC[C@H]1CN(c2cc(F)c3c(c2)OC[C@@H]2CCCN32)C(=O)O1 | – | 8 (≈ 20.4 µM) | 16 (≈ 40.9 µM) | 16 (≈ 40.9 µM) | 16 (≈ 40.9 µM) | 32 (≈ 81.7 µM) | 16 (≈ 40.9 µM) | –
O=C(CCl)NC[C@H]1CN(c2cc(F)c3c(c2)OC[C@@H]2CCCN32)C(=O)O1 | – | 1 (≈ 2.61 µM) | 2 (≈ 5.21 µM) | – | 1 (≈ 2.61 µM) | 2 (≈ 5.21 µM) | – | 2 (≈ 5.21 µM)
O=CNC[C@H]1CN(c2cc(F)c3c(c2)OC[C@@H]2CCCN32)C(=O)O1 | – | 4 (≈ 11.9 µM) | 4 (≈ 11.9 µM) | 4 (≈ 11.9 µM) | 8 (≈ 23.9 µM) | 8 (≈ 23.9 µM) | 4 (≈ 11.9 µM) | –
CC(C)C(=O)NC[C@H]1CN(c2ccc3c(c2)OC[C@@H]2CCCN32)C(=O)O1 | – | 8 (≈ 22.3 µM) | 32 (≈ 89 µM) | – | 16 (≈ 44.5 µM) | 32 (≈ 89 µM) | 32 (≈ 89 µM) | –
CCOC(=O)NC[C@H]1CN(c2cc(F)c3c(c2)OC[C@@H]2CCCN32)C(=O)O1 | – | 8 (≈ 21.1 µM) | 8 (≈ 21.1 µM) | 8 (≈ 21.1 µM) | 8 (≈ 21.1 µM) | 8 (≈ 21.1 µM) | 8 (≈ 21.1 µM) | –
